According to ChEMBL document CHEMBL1143463, “Potential antitumor agents: flavones and their derivatives from Linaria reflexa Desf” (Bioorg Med Chem Lett, 2005):

Columns and labels:
[1] = In vitro inhibitory concentration against human amelanotic melanoma cell line (C32) in the presence of vinblastine sulfate salt; format: functional
Method in brief: (§1)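 Cell lines grown in RPMI 1640 with 10% FBS, 1% L-glutamine and 1% penicillin/streptomycin at 37 °C in 5% CO2. Seeded at 2–5 × 10^4 cells/well and left 24 h, then exposed 48 h to serial dilutions at final 0.25–50 (DMSO vehicle), six replicates. Cells fixed with cold TCA, stained with SRB, and read at 564 nm. IC50 taken from % inhibition curves, three experiments, mean ± SD.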

COR-L23 = assay: In vitro inhibitory concentration against human carcinoma COR-L23 cells in the presence of vinblastine sulfate salt; format: functional, cell-based; method in brief: as §1
MRC5 = assay: In vitro inhibitory concentration against human fetal lung MRC-5 cell line in the presence of vinblastine sulfate salt; format: functional, cell-based
Method in brief: (§2)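 Cultured in DMEM with 10% FBS, 1% L-glutamine and 1% penicillin/streptomycin at 37 °C in 5% CO2. After 24 h attachment at 2–5 × 10^4 cells/well, cells were treated 48 h with serial dilutions at final 0.25–50 in DMSO-containing medium, six replicates. Survival measured by SRB staining of TCA-fixed cells at 564 nm against untreated control. IC50 from dose–response curves; three experiments, mean ± SD.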

Caco-2 = assay: In vitro inhibitory concentration against human colorectal adenocarcinoma Caco-2 cells in the presence of vinblastine sulfate salt; format: functional, cell-based; method in brief: as §2
ACHN = assay: In vitro inhibitory concentration against renal adenocarcinoma cell line (ACHN) in the presence of taxol; format: functional, cell-based; conditions: Homo sapiens; method in brief: as §1
HepG2 = assay: In vitro inhibitory concentration against human hepatocellular carcinoma HepG-2 cells in the presence of vinblastine sulfate salt; format: functional, cell-based; method in brief: as §2

| Structure (SMILES) | IC50 [1] | IC50 (COR-L23) | IC50 (Caco-2) | IC50 (ACHN) | IC50 (HepG2) | IC50 (MRC5) |
| --- | --- | --- | --- | --- | --- | --- |
| COc1ccc(-c2cc(=O)c3c(O)c(OC)c(O)cc3o2)cc1 [PECTOLINARIGENIN] | 7.02 µM |  |  |  |  | > 159 µM |
| COc1ccc(-c2cc(=O)c3c(O)c(OC)c(O[C@@H]4OC(CO[C@@H]5OC(C)[C@H](O)[C@H](O)C5OC(C)=O)[C@@H](O)[C@H](O)C4O)cc3o2)cc1 (some centres undefined) [ISOLINARIIN A] | 11.8 µM | 6.68 µM | 8.54 µM | 14 µM | 16.4 µM | > 75.3 µM |
| C[C@]12O[C@H]1[C@@H](O)[C@]1(O)C=CO[C@@H](O[C@@H]3O[C@H](CO)[C@@H](O)[C@H](O)[C@H]3O)[C@@H]12 [ANTIRRHINOSIDE] | > 138 µM | > 138 µM | > 138 µM | > 138 µM | > 138 µM | > 138 µM |

More lines, in order of falling IC50 [1], values ahead:

| IC50 [1] | IC50 (COR-L23) | IC50 (Caco-2) | IC50 (ACHN) | IC50 (HepG2) | Structure (SMILES) | IC50 (MRC5) |
| --- | --- | --- | --- | --- | --- | --- |
| 21.5 µM | 10.4 µM | 14 µM | 16.9 µM | 10.9 µM | COc1ccc(-c2cc(=O)c3c(O)c(OC)c(O[C@@H]4OC(CO[C@@H]5OC(C)[C@H](O)[C@H](OC(C)=O)C5O)[C@@H](O)[C@H](O)C4O)cc3o2)cc1 (some centres undefined) | > 75.3 µM |
| 12.6 µM | 5.17 µM | 8.01 µM | 11.2 µM | 23.2 µM | COc1ccc(-c2cc(=O)c3c(O)c(OC)c(O[C@@H]4OC(CO[C@@H]5OC(C)[C@H](OC(C)=O)[C@H](O)C5O)[C@@H](O)C(O)[C@@H]4O)cc3o2)cc1 (some centres undefined) | > 75.3 µM |
| 7.17 µM |  |  |  | 14.1 µM | COc1ccc(-c2cc(=O)c3c(O)c(OC)c(O[C@@H]4O[C@H](CO[C@@H]5O[C@@H](C)[C@H](O)[C@@H](O)[C@H]5O)[C@@H](O)[C@H](O)[C@H]4O)cc3o2)cc1 [PECTOLINARIN] | > 80.3 µM |
